Screening data as filed in PubChem BioAssay.
RGS4 inh – RGS4 inhibitors, primary screen, cell-based, HEK293 M3R inducible RGS4, calcium flux; Fluo-4 calcium flux; stronger effect = higher value; triggered by carbachol at its EC20; 310,000 tested, 0.45% active; AID 463165, 2010; Regulator of G-protein signaling 4 (Homo sapiens), P49798; B-score at 10 µM;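 active means B-score, a plate-corrected calcium signal, over three deviations above library mean, with baseline fluorescence within five deviations of library mean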;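 further: RGS4 expression induced by doxycycline in cells with stable M3 receptor; B-score is computed from the integrated fluorescence ratio over baseline after carbachol; higher B-score means a larger calcium signal and so more RGS4 inhibition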
Target sequence (P49798 whole entry, looked up): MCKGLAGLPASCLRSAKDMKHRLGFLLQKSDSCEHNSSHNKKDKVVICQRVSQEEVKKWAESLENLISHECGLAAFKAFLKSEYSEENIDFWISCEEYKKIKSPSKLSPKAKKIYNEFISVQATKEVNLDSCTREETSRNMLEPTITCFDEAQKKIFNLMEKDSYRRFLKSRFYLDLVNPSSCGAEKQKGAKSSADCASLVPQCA
MrgX1 agonist – agonists of human MrgX1 receptor, primary screen, HEK293 cells, Fluo-4 calcium flux; B-score at 10 µM; 310,000 tested, 0.44% active; AID 588627, 2011; Fluo-4 calcium fluorescence, agonist mode; stronger effect = higher value;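 active means calcium response B-score plate-corrected fluorescence ratio at least 3 library SD, with starting fluorescence B-score inside 5 SD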
Target sequence (Q96LB2 whole entry, looked up): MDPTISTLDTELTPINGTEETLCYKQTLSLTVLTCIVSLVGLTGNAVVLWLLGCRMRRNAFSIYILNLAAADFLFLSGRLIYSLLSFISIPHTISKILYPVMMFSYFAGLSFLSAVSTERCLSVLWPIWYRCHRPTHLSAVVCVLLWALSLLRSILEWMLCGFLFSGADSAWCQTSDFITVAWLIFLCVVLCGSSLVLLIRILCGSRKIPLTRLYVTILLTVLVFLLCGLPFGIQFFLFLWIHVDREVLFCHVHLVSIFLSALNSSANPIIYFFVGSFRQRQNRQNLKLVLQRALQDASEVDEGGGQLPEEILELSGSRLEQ
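Assay system: MrgX1-expressing HEK293 cells / Amount: fifteen thousand cells per well / Doses: test compound in the initial addition of three / Timing: cells plated overnight, dye loaded 0.5 h 37 °C, 0.5 h room temperature / Technique: kinetic calcium dye fluorescence, Fluo-4 NW / Control set: positive and negative controls per plate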
Hep lipid drop – inhibitors of hepatocyte lipid droplet formation, primary screen, imaging, high-throughput imaging, BODIPY stain. AML12 mouse hepatocytes, oleate lipid droplets. inhibition, % at 6.5 µM. 240,000 tested, 0.4% active. AID 1656, 2009;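 active means lipid droplet intensity inhibited by at least 50%, with more than 500 cells counted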
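Assay system: AML12 hepatocytes (mouse) / Also added: 100 µM oleic acid challenge / Times: overnight treatment with compound plus oleate / Detection: high-content imaging of BODIPY-stained droplets and DAPI nuclei / Evaluation: % inhibition of lipid droplet signal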
MrgX1 allo act – positive allosteric modulators of MrgX1, primary screen, HEK293 cells, Fluo-4 calcium flux; FDSS; stronger effect = higher value; B-score at 10 µM; 310,000 tested, 0.63% active;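 active means plate-corrected calcium response at least 3 library SD above typical, normal starting fluorescence, not activating the receptor alone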;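 further: compound read alongside a low EC10 to EC30 dose of BAM8-22 agonist; peak minus trough fluorescence over baseline measured at the second addition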
MrgX1 antag – antagonists of human MrgX1 receptor, primary screen, HEK293 cells, Fluo-4 calcium flux; Mas-related G-protein coupled receptor member X1 (Homo sapiens), Q96LB2; BAM8-22 antagonism; stronger effect = lower value; B-score at 10 µM; 310,000 tested, 1.3% active;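 active means calcium-response B-score plate-corrected more than 3 library SD below zero, starting fluorescence within 5 deviations, no agonist response on first addition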;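 further: peak minus trough fluorescence over baseline after final BAM8-22 challenge near maximal dose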
RGS4 pot – RGS4 potentiators or activators, primary screen, cell-based, HEK293 M3R inducible RGS4, calcium flux; B-score at 10 µM; carbachol calcium flux Fluo4; stronger effect = lower value; 310,000 tested, 0.92% active;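 active means B-score of the integrated calcium signal more than 4 SD below the library mean, with starting fluorescence not abnormally high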;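 further: negative B-score means reduced calcium response which marks RGS4 activation or potentiation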
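Test system: HEK293 cells with stable M3R and inducible RGS4; also added: carbachol at ECmax as muscarinic agonist stimulus; schedule: dye loading 30 min 37 °C, buffer rest 30 min RT; technique: kinetic calcium fluorescence imaging with Fluo4-AM dye, 2 µM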
MrgX1 antag conf – MrgX1 receptor antagonists, duplicate retest, confirmation, HEK293 cells, Fluo-4 calcium flux | remaining BAM8-22 calcium response % of control (stronger effect = lower value), % at 10 µM | BAM8-22 calcium flux; stronger effect = lower value | shares compounds with MrgX1 antag | 2,300 tested, 19% active;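 active means remaining agonist calcium response no higher than 100% minus 3 SD of agonist-only control wells, with starting fluorescence near control levels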;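 further: agonist BAM8-22 given at a near maximal EC90 to ECmax level; peak minus minimum fluorescence divided by baseline after agonist addition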
HEK293 Ca flux – nonspecific calcium signal in parental HEK293, confirmation, counter-screen for MrgX1 antagonist project, parental HEK293 cells, Fluo-4 calcium flux; shares compounds with MrgX1 antag; Fluo-4 calcium fluorescence, FDSS; fluorescence ratio F(max-min)/F0 at 10 µM; 4,000 tested, 2% active; AID 624111, 2012;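 active means duplicate-averaged calcium fluorescence ratio at least three times the standard deviation of buffer wells, a nonspecific response in parental cells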
HEK293 Ca counter – calcium response in parental HEK293 cells, primary screen, counter-screen for MrgX1 allosteric activator project, cell-based, Fluo-4 calcium flux, duplicate. 4,000 tested, 0.4% active. fluorescence ratio F(max-min)/F0 at 10 µM. AID 624114, 2012. Fluo-4 fluorescence ratio; stronger effect = higher value. shares compounds with MrgX1 antag;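 active means calcium fluorescence ratio, averaged over duplicates, at least 3 SD of the buffer-well ratio, meaning a nonspecific response in receptor-free cells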;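 further: untransfected parental HEK293 lacking MrgX1 used as counterscreen for MrgX1 allosteric activators; fluorescence change taken during the second addition on a kinetic imager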
HEK293 Ca cntr2 – calcium response in parental HEK293 cells, primary screen, counter-screen for MrgX1 agonist project, cell-based, Fluo-4 calcium flux, duplicate, agonist mode. shares compounds with MrgX1 antag. Fluo-4 calcium fluorescence (FDSS); stronger effect = higher value. fluorescence ratio F(max-min)/F0 at 10 µM. 4,000 tested, 8.7% active. AID 624115, 2012;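 active means calcium fluorescence ratio at least three times the spread of buffer wells, meaning a non-specific response in parental cells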
* = called active by the depositor; i = inactive; ? = inconclusive; nt = not tested or not shown. A selection: hits, their analogues and other compounds. The true share with any hit is near 3.8%.

SMILES | RGS4 inh | MrgX1 agonist | Hep lipid drop | MrgX1 allo act | MrgX1 antag | RGS4 pot | MrgX1 antag conf | HEK293 Ca flux | HEK293 Ca counter | HEK293 Ca cntr2
CCc1cccc(CC)c1NC(=O)CSc1nc2ccc(N3C(=O)C4C5C=CC(C5)C4C3=O)cc2s1 (stereo not drawn) | i | i | -23 | i | -8.2* | i | i | i | i | i
CCc1cccc(C)c1NC(=S)NCc1ccc2[nH]c(C)cc2c1 | i | i | -41 | i | -9.1* | i | i | i | i | i
CCN1C(=O)/C(=C/c2ccc(OC)c(OC)c2)N=C1SCC(=O)NCc1ccco1 | i | i | -29 | i | i | i | nt | nt | nt | nt
CCOCc1cnc(C)nc1NCC(=O)c1c(C)[nH]c2ccc(OC)cc12 | i | i | 10 | i | -8.8* | i | i | i | i | i
O=C(Nc1ccc(N2C(=O)C3C4C=CC(C4)C3C2=O)cc1)Nc1nncs1 (stereo not drawn) | i | i | 11 | i | -4.6* | i | i | i | i | i
Cn1cnnc1SCC(=O)Nc1ccc(OC(F)F)cc1 | i | i | 9 | i | -4.9* | i | 84%* | i | i | i
CCOC(=O)c1ccc(NC(=O)CN2CCN(C(=O)C3CCCO3)CC2)cc1 (stereo not drawn) | i | i | 0 | i | -6.3* | i | i | i | i | i
Nc1nc(N2CCN(c3ccccc3)CC2)n[nH]1 | i | i | 15 | i | -5.7* | i | i | i | i | i
O=C(NCc1ccccc1)c1ccc2nc(-c3ccco3)c(-c3ccco3)nc2c1 | i | i | 11 | i | i | i | nt | nt | nt | nt
Cc1nn(C(C)C(=O)NCCCc2ccccc2)c(=O)c2nn(-c3ccccc3)c(C)c12 (stereo not drawn) | i | i | -6 | i | i | i | nt | nt | nt | nt
CCc1nnc(SCC(=O)Nc2ccc(N3CCOCC3)cc2)n1C | i | i | 31 | i | -5.6* | i | i | i | i | i
O=C(c1cc(COc2cccc3cnccc23)on1)N1CCC(c2ccccc2Cl)C1 (stereo not drawn) | i | i | -21 | i | -4.6* | i | i | i | i | i
Cc1nnc(NC(=O)c2ccc(Br)o2)s1 | i | i | 10 | i | i | i | nt | nt | nt | nt
Cc1cc(N2CCOCC2)n2nc(C)c(-c3ccccc3)c2n1 | nt | i | nt | i | i | nt | nt | nt | nt | nt
Cc1ccc(C)c(C(=O)COC(=O)c2ccccc2N2C(=O)C3C4CCC(C4)C3C2=O)c1 (stereo not drawn) | i | i | nt | i | -6* | i | i | i | i | i
CCCn1c2ccccc2c2nnc(SCCN3CCOCC3)nc21 | i | i | -1 | i | i | i | nt | nt | nt | nt
O=C(c1ccc(Cn2c(=S)[nH]c3ccccc3c2=O)cc1)N1CCN(c2ccccn2)CC1 | i | i | -13 | i | -8* | i | 84%* | i | i | i
O=C(c1ccc2nc(-c3ccco3)c(-c3ccco3)nc2c1)N1CCN(c2ncccn2)CC1 | i | i | nt | i | -6* | i | 83%* | i | i | i
CCOC(=O)c1sc(NC(=O)CSc2nnnn2-c2ccccc2)nc1C | i | i | nt | i | i | i | nt | nt | nt | nt
COc1ccc(N2CCN(c3nccs3)CC2)cc1 | i | i | -12 | i | i | i | nt | nt | nt | nt
CCOc1ccc(N2C(=O)CC(Sc3n[nH]c(-c4ccccc4)n3)C2=O)cc1 (stereo not drawn) | i | i | -1 | i | -5* | i | i | i | i | i
COC(=O)CN1C(=O)C(O)(CC(=O)c2ccc(C)cc2)c2cc(Br)ccc21 (stereo not drawn) | i | i | -12 | i | i | i | nt | nt | nt | nt
CCc1nnc(NC(=O)Cc2cc(OC)c(OC)c(OC)c2)s1 | i | i | 33 | i | i | i | nt | nt | nt | nt
COc1cccc(-c2nnc(SCC(=O)Nc3ccc4c(c3)OCCO4)n2Cc2ccco2)c1 | i | i | -4 | i | -6.4* | i | i | i | i | i
COc1ccc(CN2CCCCC2c2cccnc2)c(OC)c1C (stereo not drawn) | i | i | nt | i | i | i | nt | nt | nt | nt
SMILES | RGS4 inh | MrgX1 agonist | Hep lipid drop | MrgX1 allo act | MrgX1 antag | RGS4 pot | MrgX1 antag conf | HEK293 Ca flux | HEK293 Ca counter | HEK293 Ca cntr2
COc1cccc(N/C(N)=N/c2nc(CSc3ccccn3)cc(=O)[nH]2)c1 | i | i | ? | i | i | i | nt | nt | nt | nt
COc1ccc(Cl)cc1NC(=O)C1CCCN(S(C)(=O)=O)C1 (stereo not drawn) | i | i | -2 | i | i | i | nt | nt | nt | nt
CCC(Sc1nc2ncccc2[nH]1)C(=O)NCCc1ccccc1 (stereo not drawn) | i | i | 1 | i | -8.7* | i | i | i | i | i
Cc1nnc(NC(=O)CSc2ccc(-c3cccnc3)nn2)s1 | i | i | 3 | i | -5.6* | i | i | i | i | i
Cn1cnnc1SCCC(=O)Nc1ccc(Cl)cc1 | i | i | 12 | i | -5.8* | i | i | i | i | i
CCOP(=O)(Nc1ccc2oc(=O)c3ccccc3c2c1)OCC | i | i | -7 | i | i | i | nt | nt | nt | nt
O=C(CC(=O)Nc1nc(C23CC4CC(CC(C4)C2)C3)cs1)NCCO | i | i | -15 | i | -5.7* | i | 65%* | i | i | i
